Reference: ChEMBL document CHEMBL1155047, “Isolation, structure, and antibacterial activity of phaeosphenone from a Phaeosphaeria sp. discovered by antisense strategy” (J Nat Prod, 2008)
In brackets after ≈: the same amount, converted by molar mass. Activity calls are given as the source filed them. The rule behind the calls is not given here.

Tests used:
Enterococcus faecalis = test: Antimicrobial activity against vancomycin-sensitive and macrolide-resistant Enterococcus faecalis CL8516; assay type: functional
Method in brief: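 Broth microdilution MIC under NCCLS guidelines in cation-adjusted Mueller Hinton broth unless stated otherwise; inoculum 10^5 CFU/mL; 2-fold serial compound dilutions in growth medium; 37 °C for 20 h. MIC read as lowest concentration preventing visible growth; a value for 80% growth inhibition also reported.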

Streptococcus pneumoniae [1] = test: Antimicrobial activity against penicillin, quinoline and macrolide-sensitive Streptococcus pneumoniae CL2883 in isosensitet medium; assay type: functional
Method in brief: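 Pneumococcal broth MIC run in Isosensitest medium with 2-fold serial compound dilutions, 37 °C for 20 h. The reading is the lowest concentration with no visible growth.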

Streptococcus pneumoniae [2] = test: Antimicrobial activity against penicillin, quinoline and macrolide-sensitive Streptococcus pneumoniae CL2883 in CAMHB and 2.5 % lysed horse serum medium; assay type: functional; settings: in the assay text read “lysed horse blood” for “lysed horse serum”
Method in brief: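 Broth MIC with 2-fold serial dilution in cation-adjusted Mueller Hinton broth plus 2.5% lysed horse blood, incubated 20 h at 37 °C, NCCLS guidelines. Endpoint is no visible growth.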

Staphylococcus aureus [3] = test: Antimicrobial activity against methicillin-sensitive Staphylococcus aureus MB2865 in presence of human serum; assay type: functional
Staphylococcus aureus [4] = test: Antimicrobial activity against methicillin-sensitive Staphylococcus aureus MB2865; assay type: functional
Method in brief: (§1)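 Broth microdilution under NCCLS guidelines, with 2-fold serial compound dilutions. Cells are incubated at 37 °C for 20 h. MIC is the lowest concentration that prevents visible growth. The concentration giving 80% growth inhibition is also reported.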

Staphylococcus aureus [5] = test: Antimicrobial activity against methicillin-sensitive Staphylococcus aureus ATCC 29213; assay type: functional; method in brief: as §1
Bacillus subtilis = test: Antimicrobial activity against wild type Bacillus subtilis MB964; assay type: functional; method in brief: as §1
Haemophilus influenzae = test: Antimicrobial activity against ampicillin, quinoline and macrolide-sensitive Haemophilus influenzae MB4572; assay type: functional; method in brief: as §1
Escherichia coli = test: Antimicrobial activity against wild type Escherichia coli MB2884; assay type: functional; method in brief: as §1
Candida albicans = test: Antimicrobial activity against wild type Candida albicans MY1055; assay type: functional; method in brief: as §1
Staphylococcus aureus [6] = test: Antimicrobial activity against Staphylococcus aureus RN450 carrying plasmid S1-782B bearing antisense […] RNA assessed as zone size at 500 ug/ml by two-plate differential sensitivity assay; assay type: functional; settings: read-out: IZ
Method in brief: (§2)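 The S. aureus RN450 strains carry plasmid S1-782B, either with rpsD antisense RNA or with empty vector (control). Overnight cultures are grown in Miller's LB with 34 µg/mL chloramphenicol at 37 °C, 220 rpm, for 18–20 h. They are seeded 1:1000 of OD 3.0 into LB agar with 0.2% glucose and 15 µg/mL chloramphenicol; 12 mM xylose is added for the antisense strain only. Samples go into wells at 2-fold dilutions from 500 to 31.25 µg/mL. Zones are read after 18 h at 37 °C.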

Staphylococcus aureus [7] = test: Antimicrobial activity against Staphylococcus aureus RN450 assessed as zone size at 500 ug/ml by two-plate differential sensitivity assay; assay type: functional; settings: read-out: IZ; method in brief: as §2
Staphylococcus aureus [8] = test: Antimicrobial activity against Staphylococcus aureus RN450 carrying plasmid S1-782B bearing antisense […] RNA assessed as zone size at 31.25 ug/ml by two-plate differential sensitivity assay; assay type: functional; settings: read-out: IZ; method in brief: as §2
Staphylococcus aureus [9] = test: Antimicrobial activity against Staphylococcus aureus RN450 assessed as zone size at 31.25 ug/ml by two-plate differential sensitivity assay; assay type: functional, organism-based; method in brief: as §2
Staphylococcus aureus [10] = test: Inhibition of Staphylococcus aureus RNA synthesis; assay type: functional, organism-based
Method in brief: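 Mid-log S. aureus (A600 0.5–0.6) is exposed to increasing compound concentrations for 20 min at 37 °C with 1 µCi/mL 5,6-[3H]uracil. The reaction is stopped with 10% trichloroacetic acid, and cells are collected on glass-fibre filters. Incorporated label is counted by scintillation.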

SMILES | MIC (Enterococcus faecalis) | MIC (Streptococcus pneumoniae [1]) | MIC (Streptococcus pneumoniae [2]) | MIC (Staphylococcus aureus [3]) | MIC (Staphylococcus aureus [4]) | MIC80 (Staphylococcus aureus [4]) | MIC (Staphylococcus aureus [5]) | MIC80 (Staphylococcus aureus [5]) | MIC (Bacillus subtilis) | MIC (Haemophilus influenzae) | MIC (Escherichia coli) | MIC (Candida albicans) | zone of inhibition at 500 µg/mL (Staphylococcus aureus [6]) | zone of inhibition at 500 µg/mL (Staphylococcus aureus [7]) | zone of inhibition at 31.25 µg/mL (Staphylococcus aureus [8]) | Activity (Staphylococcus aureus [9]) | IC50 (Staphylococcus aureus [10])
Cc1cc(O)c2c(c1)C(=O)c1c(cc(C)c([C@H]3C[C@@H](O)C4=C(C(=O)C5=C(C4=O)[C@@H](O)CC[C@@H]5O)[C@H]3O)c1O)C2=O [PHAEOSPHENONE] | 64 µg/mL (≈ 117 µM) | 8 µg/mL (≈ 14.6 µM) | 64 µg/mL (≈ 117 µM) | > 64 µg/mL | 64 µg/mL (≈ 117 µM) | 32 µg/mL (≈ 58.6 µM) | 32 µg/mL (≈ 58.6 µM) | 16 µg/mL (≈ 29.3 µM) | 16 µg/mL (≈ 29.3 µM) | > 64 µg/mL | > 64 µg/mL | 8 µg/mL (≈ 14.6 µM) | 16 mm | 11.8 mm | 7 mm | inactive | 
Cc1cc(O)c2c(c1)C(=O)C1=C(C2=O)[C@@H](O)[C@@H](O)[C@@H](O)C1 [PLEOSPORONE] |  |  |  |  |  |  |  |  |  |  |  |  |  |  |  |  | 6 µg/mL (≈ 20.7 µM)
